Experiment: Toxicity liver stage against HepG2, at 10uM
Assay type: cell-based
Parameters: test concentration 10 uM, cell line HepG2-A16-CD81EGFP
Details: human, HepG2-A16-CD81EGFP cells; read-out: INHIBITION
How it was run: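 Uninfected HepG2-A16-CD81EGFP cells, 3 × 10^3 per well, 1536-well, plated on prespotted compound at 10 μM final, parasite-free screening media added to match infected plates; puromycin 10 μM positive, DMSO 0.5% negative; run in parallel with 48 h PbLuc assay at 37 °C, 5% CO2; viability by CellTiter-Glo luminescence, normalized to controls.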

Row | SMILES | cytotoxicity at 10 µM [%]
1 | CN(C)C(=O)CN1C[C@H]2CCN(C(=O)C3CCCO3)CC[C@H]2S1(=O)=O (stereo not given in full) | 20.6
2 | Cn1cccc1C(=O)N[C@@H]1CN(Cc2ccsc2)[C@@H]2COC[C@@H]21 | 9.9
3 | Cc1ncsc1CN(C)Cc1cc2c(cc1OC(F)F)OCO2 | 6.22
4 | Cc1nc(CN2CC[C@H]3[C@H]2CCN3c2ncccn2)cs1 | -0.603
5 | CCc1n[nH]c(C2CN(C(=O)CCCn3cccn3)CCO2)n1 (stereo not given) | -6.69
6 | Cc1ncsc1C(=O)N1CCC(Nc2cccnn2)CC1 | -1.89
7 | COc1cc(OC)cc(-c2cccc3c2OC(CN)C3)c1 (stereo not given) | -53
8 | COc1ccc(-n2nc(C)c(C(C)=O)c2C)cc1CO | 11.2
9 | COCCO[C@H]1CCN(C(=O)c2ccoc2C)[C@H]1Cc1cnn(C)c1 | -6.98
10 | Cc1cnccc1-c1cnn(CCNC(=O)c2ccncc2)c1C1CC1 | 6.95
11 | C[C@@H]1C[C@@H]2CCN(Cc3ccccn3)C[C@H]2O1 | -75.9
12 | CCN1CCCC(c2c(-c3ccccc3)ncn2CC(N)=O)C1 (stereo not given) | -15.4
13 | N#Cc1cccc(C(=O)N2CCn3c(Cn4cncn4)cnc3C2)c1 | 7.42
14 | COc1ccc(NCC2(O)CCNCC2)cc1OC | 6.2
15 | O=S(=O)(CCSc1nccn1C1CC1)c1ccccc1 | -4.63
16 | Cc1cnn(-c2cncc(C(N)=O)c2)c1 | 3.04
17 | CCCn1nc2c(cc1=O)CN(Cc1nc(CCOC)no1)CC2 | -2.7
18 | c1cncc(CN2CCn3c(Cn4cncn4)cnc3C2)c1 | -70.9
19 | CCO[C@H]1CC[C@H]2[C@H]1OCCN2C(=O)COc1ccccc1 | -94
20 | CCOc1cc(C)nc(N2CCN(C(=O)c3cn[nH]c3CC)CC2)n1 | -2
21 | CC(C)OCCN(Cc1cccc(O)c1)C1CCC(O)CC1 (stereo not given) | 5.81
22 | Cc1cnn(CC2CCCN2C(=O)c2sccc2C#N)c1 (stereo not given) | 12.3
23 | CCC(C)N(Cc1ccncc1)Cc1cccc(Cn2cccn2)c1 (stereo not given) | -45.1

Row | SMILES | cytotoxicity at 10 µM [%]
24 | Cc1ccc(-c2nc(C3CCN(C(=O)c4ccnn4C)CC3)no2)cn1 | -5.17
25 | CC1=C[C@@H](CN2CCC(CO)CC2)[C@H](C(C)C)C[C@H]1Cc1nnc(C)o1 | 8.24
26 | CC(C)c1nn(C)c(N(C)C)c1CNCc1ccc2c(c1)OCCO2 | -12.6
27 | COc1ccc(CCNC(=O)NC2CC(=O)N(c3ccccc3)C2)cc1 (stereo not given) | -48
28 | CN(C(=O)COc1ccc(F)cc1)[C@@H]1CS(=O)(=O)C[C@H]1O | -2.62
29 | O=C(Nc1ccc2c(c1)OCCO2)N1CCCN(Cc2cccs2)CC1 | 3.45
30 | Cc1ccccc1C1(CNC(=O)c2cccc(S(C)(=O)=O)c2)CC1 | -0.185
31 | CCC(O)CN1CCN(C(=O)c2cccn2Cc2cccs2)CC1 (stereo not given) | -5.74
32 | Cc1csc2c(=O)n3c(nc12)CCN(C(=O)c1ccccn1)CC3 | -10.2
33 | CCC(CC)N1CCC(c2[nH]ncc2S(C)(=O)=O)C1 (stereo not given) | -3.51
34 | COc1ccc(-c2cc3nn(CC(=O)NC(C)C)c(=O)n3c(C)n2)cc1 | 1.81
35 | O=C(CN1CCCC1Cn1cncn1)Nc1nccs1 (stereo not given) | 4.1
36 | CN1CC(=O)N(c2ccsc2)CC12CCN(C(=O)c1ccccc1)C2 (stereo not given) | -0.516
37 | Cc1c(O)oc(-c2ccc(Br)cc2)nc1=O | -1.56
38 | COc1ccc(Cc2nnc3n2N=C(C(C)(C)C)CS3)cc1 | 10.7
39 | CC(C)OCCCNC(=O)[C@@]12CNC[C@@H]1CN(S(C)(=O)=O)C2 | 6.99
40 | Cc1c(C(C)NCc2cnn(C)c2)cnn1-c1ccccc1 (stereo not given) | -5.78
41 | CC(NC(=O)CCCN(C)C)c1cn(-c2ccccc2)nn1 (stereo not given) | -22.7
42 | O=C(NCCc1nccs1)N1CCC(n2cccc2)CC1 | 5.87
43 | O=C(Cc1cccc(F)c1)N1CCc2ncnc(NC3CCC3)c2CC1 | -105
44 | Cc1ccccc1OC1CCN(CC(=O)Nc2cn(C)nc2C)CC1 | -0.0825
45 | CNC(=O)c1csc(-c2cccnc2)n1 | 3.19

From ChEMBL document CHEMBL4513216, “Probing the Open Global Health Chemical Diversity Library for Multistage-Active Starting Points for Next-Generation Antimalarials” (ACS Infect Dis, 2020)
